Test results: ChEMBL document CHEMBL3259818, “Tomensides A-D, new antiproliferative phenylpropanoid sucrose esters from Prunus tomentosa leaves” (Bioorg Med Chem Lett, 2014)

How the values were obtained:
Type in all cases: functional, cell-based
[1] = system: HT-29; experiment: Cytotoxicity against human HT-29 cells after 2 days by MTT assay; conditions: HT-29, 48 h
Procedure, shortened: (§1)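 Cells grown in RPMI-1640 and seeded in 96-well plates for 4 h before sample addition. Test samples were tested at four concentrations, with 37 °C incubation for 2 days. MTT solution (5 mg/mL) was then added for a further 4 h. Formazan was dissolved in 10% SDS in 0.01 M HCl and absorbance read at 550 nm. IC50 determined; 5-fluorouracil served as positive control.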

[2] = system: A549; experiment: Cytotoxicity against human A549 cells after 2 days by MTT assay; conditions: A549, 48 h; procedure, shortened: as §1
[3] = system: MCF7; experiment: Cytotoxicity against human MCF7 cells after 2 days by MTT assay; conditions: MCF7, 48 h; procedure, shortened: as §1
[4] = system: HeLa; experiment: Cytotoxicity against human HeLa cells after 2 days by MTT assay; conditions: 48 h; procedure, shortened: as §1

`O=c1[nH]cc(F)c(=O)[nH]1` [FLUOROURACIL] showed an IC50 [1] of 17200 nM.
Work on `CC(=O)OC[C@H]1O[C@H](O[C@]2(CO)O[C@H](CO)[C@@H](O)[C@@H]2OC(=O)/C=C/c2ccc(O)cc2)[C@H](O)[C@@H](OC(C)=O)[C@@H]1OC(C)=O` yielded an IC50 [2] of 1470 nM, an IC50 [3] of 2930 nM and an IC50 [1] of 2780 nM. It also gave an IC50 [4] of 3800 nM.
`COc1cc(/C=C/C(=O)O[C@H]2[C@H](O)[C@@H](CO)O[C@@]2(COC(C)=O)O[C@H]2O[C@H](COC(C)=O)[C@@H](O)[C@H](O)[C@H]2OC(C)=O)ccc1O` gave an IC50 [2] of 450 nM, an IC50 [3] of 770 nM and an IC50 [1] of 460 nM. The IC50 [4] was 1090 nM.
`CC(=O)OC[C@H]1O[C@H](O[C@]2(COC(C)=O)O[C@H](CO)[C@@H](O)[C@@H]2OC(=O)/C=C/c2ccc(O)cc2)[C@H](O)[C@@H](O)[C@@H]1OC(C)=O` was tested, and the IC50 [2] was 490 nM, the IC50 [3] was 1220 nM and the IC50 [1] was 1480 nM. For the same compound, the IC50 [4] was 970 nM.
Compound `CC(=O)OC[C@H]1O[C@H](O[C@]2(CO)O[C@H](CO)[C@@H](O)[C@@H]2OC(=O)/C=C/c2ccc(O)cc2)[C@H](OC(C)=O)[C@@H](OC(C)=O)[C@@H]1O` has an IC50 [2] of 1120 nM, an IC50 [3] of 980 nM and an IC50 [1] of 2450 nM. It also gave an IC50 [4] of 4320 nM.
`CC(=O)OC[C@H]1O[C@H](O[C@]2(COC(C)=O)O[C@H](CO)[C@@H](OC(C)=O)[C@@H]2OC(=O)/C=C/c2ccc(O)cc2)[C@H](O)[C@@H](O)[C@@H]1O` gave an IC50 [2] of 290 nM, an IC50 [3] of 620 nM and an IC50 [1] of 180 nM. The IC50 [4] was 110 nM.
For `CC(=O)OC[C@H]1O[C@H](O[C@]2(COC(C)=O)O[C@H](CO)[C@@H](O)[C@@H]2OC(=O)/C=C/c2ccc(O)cc2)[C@H](O)[C@@H](OC(C)=O)[C@@H]1O`, the IC50 [2] was 2560 nM, the IC50 [3] was 1440 nM and the IC50 [1] was 2100 nM. For the same compound, the IC50 [4] was 1330 nM.
Work on `CC(=O)OC[C@H]1O[C@H](O[C@]2(COC(C)=O)O[C@H](CO)[C@@H](O)[C@@H]2OC(=O)/C=C/c2ccc(O)cc2)[C@H](OC(C)=O)[C@@H](O)[C@@H]1O` yielded an IC50 [2] of 3200 nM, an IC50 [3] of 3440 nM and an IC50 [1] of 3960 nM. It also gave an IC50 [4] of 2490 nM.
